# According to ChEMBL document CHEMBL1955824, “Indeno[1,2-b]indole derivatives as a novel class of potent human protein kinase CK2 inhibitors” (Bioorg Med Chem, 2012):
# Assays:
# [1] = target: Casein kinase II alpha/beta (Homo sapiens) (UniProt P67870+P68400); assay: Inhibition of human CSNK2A1/2B expressed in Escherichia coli BL21(DE3) using RRRDDDSDDD as substrate at 10 uM after 15 mins by scintillation counting
# Summary of the method: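 Holoenzyme from CSNK2A1 and CSNK2B subunits expressed separately in E. coli, extracts combined, column-purified. Enzyme preincubated with inhibitor in DMSO in Tris pH 7.5 kinase buffer. Final ATP 60 µM, peptide 114 µM. Incubated 37 °C for 15 min, spotted on P81 paper, washed with phosphoric acid and ethanol, then counted. Controls: DMSO (0%), no CK2 (100%).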
# [2] = Inhibition of casein kinase-2
# Summary of the method: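 Recombinant human CK2 holoenzyme (CSNK2A1 and CSNK2B expressed separately in E. coli, extracts combined and purified), preincubated with compound in DMSO in kinase buffer pH 7.5. 37 °C, 15 min, P81 paper, scintillation counting. IC50 from dose–response over 0.01–30 µM, at least triplicate independent experiments.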
# [3] = target: Proto-oncogene tyrosine-protein kinase Src (Homo sapiens, UniProt P12931); assay: Inhibition of human recombinant SRC expressed in Sf9 cells using poly(E,Y)4:1 as substrate after 80 mins by scintillation counting
# Summary of the method: (§1)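 Commercial radiometric panel of His-tagged or GST-fused human kinases expressed in Sf9 cells, affinity-purified. Inhibitor added in 10% DMSO. Ten concentrations tested in singlicate; IC50 taken from dose–response curves.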
# [4] = target: Vascular endothelial growth factor receptor 2 (Homo sapiens, UniProt P35968); assay: Inhibition of human recombinant VEGF-R2 expressed in Sf9 cells using poly(E,Y)4:1 as substrate after 80 mins by scintillation counting; summary of the method: as §1
# [5] = target: Vascular endothelial growth factor receptor 3 (Homo sapiens, UniProt P35916); assay: Inhibition of human recombinant VEGF-R3 expressed in Sf9 cells using poly(E,Y)4:1 as substrate after 80 mins by scintillation counting; summary of the method: as §1
# [6] = target: Insulin receptor (Homo sapiens, UniProt P06213); assay: Inhibition of human recombinant INS-R expressed in Sf9 cells using poly(A,E,K,Y)6:2:5:1 as substrate after 80 mins by scintillation counting; summary of the method: as §1
# [7] = target: Hepatocyte growth factor receptor (Homo sapiens, UniProt P08581); assay: Inhibition of human recombinant MET expressed in Sf9 cells using poly(A,E,K,Y)6:2:5:1 as substrate after 80 mins by scintillation counting; summary of the method: as §1
# [8] = target: Serine/threonine-protein kinase PLK1 (Homo sapiens, UniProt P53350); assay: Inhibition of human recombinant PLK1 expressed in Sf9 cells using casein as substrate after 80 mins by scintillation counting; summary of the method: as §1
# [9] = target: Serine/threonine-protein kinase PLK4 (Homo sapiens, UniProt O00444); assay: Inhibition of human recombinant SAK expressed in Sf9 cells using p38alpha-KRKR as substrate after 80 mins by scintillation counting; summary of the method: as §1
# [10] = target: Angiopoietin-1 receptor (Homo sapiens, UniProt Q02763); assay: Inhibition of human recombinant TIE2 expressed in Sf9 cells using poly(E,Y)4:1 as substrate after 80 mins by scintillation counting; summary of the method: as §1
# [11] = target: Mitogen-activated protein kinase kinase kinase 8 (Homo sapiens, UniProt P41279); assay: Inhibition of human recombinant COT expressed in Sf9 cells assessed as autophosphorylation after 80 mins by scintillation counting; summary of the method: as §1
# [12] = target: RAC-alpha serine/threonine-protein kinase (Homo sapiens, UniProt P31749); assay: Inhibition of human recombinant AKT1 expressed in Sf9 cells using GSK3(14-27) as substrate after 80 mins by scintillation counting; summary of the method: as §1
# [13] = target: NUAK family SNF1-like kinase 1 (Homo sapiens, UniProt O60285); assay: Inhibition of human recombinant ARK5 expressed in Sf9 cells assessed as autophosphorylation after 80 mins by scintillation counting; summary of the method: as §1
# [14] = target: Aurora kinase A (Homo sapiens, UniProt O14965); assay: Inhibition of human recombinant aurora-A expressed in Sf9 cells using tetra(LRRWSLG) as substrate after 80 mins by scintillation counting; summary of the method: as §1
# [15] = target: Aurora kinase B (Homo sapiens, UniProt Q96GD4); assay: Inhibition of human recombinant aurora-B expressed in Sf9 cells using tetra(LRRWSLG) as substrate after 80 mins by scintillation counting; summary of the method: as §1
# [16] = target: Serine/threonine-protein kinase B-raf (Homo sapiens, UniProt P15056); assay: Inhibition of human recombinant B-RAF expressed in Sf9 cells using MEK1 KM as substrate after 80 mins by scintillation counting; summary of the method: as §1
# [17] = target: Cyclin-dependent kinase 2/cyclin A (Homo sapiens, UniProt P24941); assay: Inhibition of human recombinant CDK2/CyclinA expressed in Sf9 cells using histone H1 as substrate after 80 mins by scintillation counting; summary of the method: as §1
# [18] = target: Cyclin-dependent kinase 4/cyclin D1 (Homo sapiens, UniProt P11802); assay: Inhibition of human recombinant CDK4/CyclinD1 expressed in Sf9 cells using RB-CTF as substrate after 80 mins by scintillation counting; summary of the method: as §1
# [19] = target: Ephrin type-B receptor 4 (Homo sapiens, UniProt P54760); assay: Inhibition of human recombinant EPHB4 expressed in Sf9 cells using poly(E,Y)4:1 as substrate after 80 mins by scintillation counting; summary of the method: as §1
# [20] = target: Receptor tyrosine-protein kinase erbB-2 (Homo sapiens, UniProt P04626); assay: Inhibition of human recombinant ERBB2 expressed in Sf9 cells using poly(E,Y)4:1 as substrate after 80 mins by scintillation counting; summary of the method: as §1
# [21] = target: Focal adhesion kinase 1 (Homo sapiens, UniProt Q05397); assay: Inhibition of human recombinant FAK expressed in Sf9 cells using poly(E,Y)4:1 as substrate after 80 mins by scintillation counting; summary of the method: as §1
# [22] = target: Insulin-like growth factor 1 receptor (Homo sapiens, UniProt P08069); assay: Inhibition of human recombinant IGF1R expressed in Sf9 cells using poly(E,Y)4:1 as substrate after 80 mins by scintillation counting; summary of the method: as §1
# [23] = Inhibition of calf thymus casein kinase-2 using casein as substrate after 15 mins by liquid scintillation counting; parameters: species or system Bos taurus
# [24] = target: Casein kinase II alpha/beta (Homo sapiens, UniProt P68400); assay: Inhibition of human CSNK2A1/2B expressed in Escherichia coli BL21(DE3) using RRRDDDSDDD as substrate after 15 mins by scintillation counting
# [25] = Growth inhibition of human KYSE-70 cells at 20 uM after 96 hrs by crystal violet staining; assay type: functional; conditions: KYSE-70, 96 h, read-out: GI
# Summary of the method: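 KYSE-70 esophageal cancer cells grown in RPMI 1640 with 10% FCS, penicillin G and streptomycin. Cells exposed 96 h to compounds dissolved in DMF (final solvent 0.1%). Fixed 20 min in 1% glutaraldehyde, stained 30 min with 0.02% crystal violet, washed 30 min in water. Bound dye dissolved in ethanol/water 7:3, absorbance read at 570 nm.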
# [26] = Inhibition of rat liver casein kinase-2 preincubated for 5 mins prior ATP addition measured after 40 mins
# Chain of Casein kinase II alpha/beta (Homo sapiens) (P67870 2-215 limits assumed): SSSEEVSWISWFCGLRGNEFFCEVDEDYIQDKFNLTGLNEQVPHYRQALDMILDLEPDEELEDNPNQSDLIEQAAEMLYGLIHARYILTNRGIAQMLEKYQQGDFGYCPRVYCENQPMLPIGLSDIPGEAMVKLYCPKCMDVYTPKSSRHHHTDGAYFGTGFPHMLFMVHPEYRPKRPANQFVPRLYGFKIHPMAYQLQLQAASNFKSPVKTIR
# Chain of Casein kinase II alpha/beta (Homo sapiens) (P68400 whole entry partner): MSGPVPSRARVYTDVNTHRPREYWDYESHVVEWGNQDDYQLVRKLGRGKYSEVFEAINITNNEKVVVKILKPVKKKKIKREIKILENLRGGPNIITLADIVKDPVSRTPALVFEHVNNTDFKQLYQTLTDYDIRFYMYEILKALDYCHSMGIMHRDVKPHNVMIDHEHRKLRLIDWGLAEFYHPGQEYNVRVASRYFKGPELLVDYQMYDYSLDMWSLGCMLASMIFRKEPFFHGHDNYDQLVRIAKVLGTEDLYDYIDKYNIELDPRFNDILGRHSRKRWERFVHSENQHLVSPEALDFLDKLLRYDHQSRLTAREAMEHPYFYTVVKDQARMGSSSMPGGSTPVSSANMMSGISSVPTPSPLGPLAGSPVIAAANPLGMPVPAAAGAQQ
# Chain of NUAK family SNF1-like kinase 1 (O60285 whole entry): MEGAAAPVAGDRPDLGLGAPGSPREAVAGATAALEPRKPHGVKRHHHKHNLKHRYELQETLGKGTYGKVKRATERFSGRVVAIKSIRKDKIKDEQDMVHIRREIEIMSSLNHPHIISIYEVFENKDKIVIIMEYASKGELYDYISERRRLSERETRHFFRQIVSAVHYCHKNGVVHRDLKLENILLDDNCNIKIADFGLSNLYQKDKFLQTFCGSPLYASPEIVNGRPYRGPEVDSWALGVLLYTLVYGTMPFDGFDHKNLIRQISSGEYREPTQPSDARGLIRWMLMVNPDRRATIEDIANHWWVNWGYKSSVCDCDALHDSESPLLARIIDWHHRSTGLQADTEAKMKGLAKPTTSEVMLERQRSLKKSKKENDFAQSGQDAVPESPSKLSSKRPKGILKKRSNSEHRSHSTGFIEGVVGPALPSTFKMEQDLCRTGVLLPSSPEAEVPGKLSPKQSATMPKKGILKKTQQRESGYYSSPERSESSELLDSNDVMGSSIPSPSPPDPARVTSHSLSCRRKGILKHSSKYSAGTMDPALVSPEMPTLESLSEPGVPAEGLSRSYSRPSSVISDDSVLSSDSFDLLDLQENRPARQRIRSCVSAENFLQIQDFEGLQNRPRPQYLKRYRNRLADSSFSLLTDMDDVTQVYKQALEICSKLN
# Chain of Hepatocyte growth factor receptor (P08581 whole entry): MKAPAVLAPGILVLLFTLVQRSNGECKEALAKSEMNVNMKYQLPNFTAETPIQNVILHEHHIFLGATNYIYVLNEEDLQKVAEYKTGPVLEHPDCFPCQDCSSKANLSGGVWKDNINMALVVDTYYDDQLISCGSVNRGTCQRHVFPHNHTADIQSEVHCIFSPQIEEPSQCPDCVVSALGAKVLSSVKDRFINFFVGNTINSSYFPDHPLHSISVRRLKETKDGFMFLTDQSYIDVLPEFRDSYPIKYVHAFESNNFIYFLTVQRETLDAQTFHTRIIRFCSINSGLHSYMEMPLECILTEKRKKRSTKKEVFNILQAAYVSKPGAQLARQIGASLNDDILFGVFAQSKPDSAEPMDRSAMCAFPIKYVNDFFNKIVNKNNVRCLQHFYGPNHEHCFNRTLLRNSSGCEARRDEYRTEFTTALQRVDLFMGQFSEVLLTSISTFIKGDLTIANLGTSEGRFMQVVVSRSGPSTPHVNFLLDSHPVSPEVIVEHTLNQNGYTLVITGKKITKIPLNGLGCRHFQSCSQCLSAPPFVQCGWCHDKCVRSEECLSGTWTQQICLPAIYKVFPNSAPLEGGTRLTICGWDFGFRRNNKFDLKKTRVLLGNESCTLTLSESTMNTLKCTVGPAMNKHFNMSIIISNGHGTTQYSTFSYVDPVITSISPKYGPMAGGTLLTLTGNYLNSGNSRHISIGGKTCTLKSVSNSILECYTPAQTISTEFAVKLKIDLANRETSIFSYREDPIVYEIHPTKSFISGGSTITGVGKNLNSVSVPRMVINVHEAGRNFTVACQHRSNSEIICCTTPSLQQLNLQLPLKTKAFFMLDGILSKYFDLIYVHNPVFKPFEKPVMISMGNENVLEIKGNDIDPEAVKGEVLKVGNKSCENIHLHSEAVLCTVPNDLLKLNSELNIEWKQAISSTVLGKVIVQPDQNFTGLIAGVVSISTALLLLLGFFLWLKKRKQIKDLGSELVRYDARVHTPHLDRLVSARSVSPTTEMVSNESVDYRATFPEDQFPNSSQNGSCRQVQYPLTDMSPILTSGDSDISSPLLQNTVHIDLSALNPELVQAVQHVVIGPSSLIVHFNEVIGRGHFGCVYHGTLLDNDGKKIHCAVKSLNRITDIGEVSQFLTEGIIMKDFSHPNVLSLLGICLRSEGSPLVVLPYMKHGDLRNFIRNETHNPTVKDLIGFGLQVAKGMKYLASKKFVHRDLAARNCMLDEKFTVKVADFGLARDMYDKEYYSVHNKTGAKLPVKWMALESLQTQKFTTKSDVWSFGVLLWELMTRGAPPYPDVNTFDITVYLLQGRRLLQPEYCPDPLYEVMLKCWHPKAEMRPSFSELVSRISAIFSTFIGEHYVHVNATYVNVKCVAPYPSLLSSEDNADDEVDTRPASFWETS
# Chain of Insulin receptor (P06213 28-758 limits assumed): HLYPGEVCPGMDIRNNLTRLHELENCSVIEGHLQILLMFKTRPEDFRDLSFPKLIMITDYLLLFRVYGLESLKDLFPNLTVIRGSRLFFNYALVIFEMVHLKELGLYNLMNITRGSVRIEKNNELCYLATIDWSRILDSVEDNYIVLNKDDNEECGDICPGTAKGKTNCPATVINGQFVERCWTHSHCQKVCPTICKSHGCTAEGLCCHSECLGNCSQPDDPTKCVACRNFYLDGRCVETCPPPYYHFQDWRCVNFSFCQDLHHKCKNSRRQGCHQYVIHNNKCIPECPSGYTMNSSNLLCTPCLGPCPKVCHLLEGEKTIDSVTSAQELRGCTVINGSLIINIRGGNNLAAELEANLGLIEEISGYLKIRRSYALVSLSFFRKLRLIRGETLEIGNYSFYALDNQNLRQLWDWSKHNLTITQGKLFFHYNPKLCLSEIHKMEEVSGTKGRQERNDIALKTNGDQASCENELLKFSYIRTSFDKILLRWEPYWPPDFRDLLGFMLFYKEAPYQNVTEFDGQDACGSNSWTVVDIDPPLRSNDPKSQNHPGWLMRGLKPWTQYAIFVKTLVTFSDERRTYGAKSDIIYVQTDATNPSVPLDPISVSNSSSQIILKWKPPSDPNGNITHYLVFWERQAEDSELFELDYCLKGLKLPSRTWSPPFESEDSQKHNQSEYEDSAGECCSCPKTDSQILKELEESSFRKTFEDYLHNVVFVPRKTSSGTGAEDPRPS
# Chain of Insulin receptor (P06213 763-1382 limits assumed): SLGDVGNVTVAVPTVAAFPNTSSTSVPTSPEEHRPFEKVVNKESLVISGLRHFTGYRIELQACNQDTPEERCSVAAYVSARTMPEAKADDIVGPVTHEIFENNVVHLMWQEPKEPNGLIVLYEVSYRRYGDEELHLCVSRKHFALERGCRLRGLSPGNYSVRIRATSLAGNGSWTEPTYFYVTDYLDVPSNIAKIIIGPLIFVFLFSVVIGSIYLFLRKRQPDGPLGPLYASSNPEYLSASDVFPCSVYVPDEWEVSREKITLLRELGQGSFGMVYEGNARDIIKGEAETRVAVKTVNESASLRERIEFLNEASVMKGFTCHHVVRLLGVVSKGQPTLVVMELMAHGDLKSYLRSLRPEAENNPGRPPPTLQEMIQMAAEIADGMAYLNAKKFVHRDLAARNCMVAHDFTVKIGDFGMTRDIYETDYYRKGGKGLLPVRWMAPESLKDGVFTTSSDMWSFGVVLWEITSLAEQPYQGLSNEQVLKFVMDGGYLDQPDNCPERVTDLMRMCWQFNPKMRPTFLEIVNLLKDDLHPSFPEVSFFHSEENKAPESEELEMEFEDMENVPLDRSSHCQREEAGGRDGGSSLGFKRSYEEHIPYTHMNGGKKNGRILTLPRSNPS
# Chain of Cyclin-dependent kinase 4/cyclin D1 (P11802 whole entry): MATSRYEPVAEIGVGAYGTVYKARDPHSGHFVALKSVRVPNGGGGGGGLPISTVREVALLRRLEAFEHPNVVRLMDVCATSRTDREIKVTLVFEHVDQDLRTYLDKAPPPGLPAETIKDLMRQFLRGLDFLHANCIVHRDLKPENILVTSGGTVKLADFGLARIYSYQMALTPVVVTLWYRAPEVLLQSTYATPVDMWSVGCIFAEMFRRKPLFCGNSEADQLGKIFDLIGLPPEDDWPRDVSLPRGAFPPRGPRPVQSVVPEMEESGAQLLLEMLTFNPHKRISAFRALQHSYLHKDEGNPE
# Chain of Cyclin-dependent kinase 4/cyclin D1 (P24385 whole entry, further chain): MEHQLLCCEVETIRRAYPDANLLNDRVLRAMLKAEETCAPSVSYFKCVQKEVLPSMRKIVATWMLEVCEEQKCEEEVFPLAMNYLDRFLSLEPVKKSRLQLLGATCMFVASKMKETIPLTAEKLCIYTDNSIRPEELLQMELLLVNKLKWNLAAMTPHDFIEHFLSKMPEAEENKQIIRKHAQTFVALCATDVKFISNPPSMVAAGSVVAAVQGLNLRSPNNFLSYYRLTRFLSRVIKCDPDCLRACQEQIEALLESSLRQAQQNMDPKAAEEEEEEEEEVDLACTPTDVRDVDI
# Chain of Aurora kinase B (Q96GD4 whole entry): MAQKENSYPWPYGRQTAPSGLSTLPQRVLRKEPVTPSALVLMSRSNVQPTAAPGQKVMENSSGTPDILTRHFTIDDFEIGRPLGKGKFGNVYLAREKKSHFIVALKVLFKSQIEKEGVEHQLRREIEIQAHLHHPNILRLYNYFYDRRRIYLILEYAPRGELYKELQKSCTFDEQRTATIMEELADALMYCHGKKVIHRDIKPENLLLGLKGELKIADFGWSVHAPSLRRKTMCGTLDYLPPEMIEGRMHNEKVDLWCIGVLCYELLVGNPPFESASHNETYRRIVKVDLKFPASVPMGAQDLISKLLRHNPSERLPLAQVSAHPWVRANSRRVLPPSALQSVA
compound,measurement,setting,value
O=C1CCCc2[nH]c3c(c21)C(=O)c1ccccc1-3,inhibition,[1],19%
CC1(C)CC(=O)c2c3c(n(Cc4ccccc4)c2C1)-c1ccccc1C3=O,inhibition,[1],10%
OC[C@H]1O[C@@H](n2cnc3cc(Cl)c(Cl)cc32)[C@H](O)[C@@H]1O [DICHLORORIBOBENZIMIDAZOLE],IC50,[2],15 µM
COC(=O)C1C(=O)c2c3c(n(Cc4ccccc4)c2CC1C)-c1ccccc1C3=O (configuration not stated),inhibition,[1],15%
O=C1CCCc2c1c1c(n2CCc2ccccc2)-c2ccccc2C1=O,inhibition,[1],67%
COC(=O)C1C(=O)c2c([nH]c3c2C(=O)c2ccccc2-3)CC1C (configuration not stated),inhibition,[1],28%
O=C1c2ccccc2-c2c1c1c(O)cccc1n2Cc1ccccc1,inhibition,[1],25%
COc1ccc(CCn2c3c(c4c(O)cccc42)C(=O)c2ccccc2-3)cc1OC,inhibition,[1],34%
O=C1CCCc2c1c1c(n2Cc2ccccn2)-c2ccccc2C1=O,inhibition,[1],30%
O=c1oc2c(O)c(O)cc3c(=O)oc4c(O)c(O)cc1c4c23 [ELLAGIC ACID],IC50,[3],0.8 µM
same,IC50,[4],0.79 µM
same,IC50,[5],1.54 µM
same,IC50,[6],0.34 µM
same,IC50,[7],0.58 µM
same,IC50,[8],3.34 µM
same,IC50,[9],2.97 µM
same,IC50,[10],0.26 µM
same,IC50,[11],2.37 µM
same,IC50,[12],3.34 µM
same,IC50,[13],0.51 µM
same,IC50,[14],2.48 µM
same,IC50,[15],2.5 µM
same,IC50,[16],1.76 µM
same,IC50,[17],3.39 µM
same,IC50,[18],1.09 µM
same,IC50,[19],1.83 µM
same,IC50,[20],3.54 µM
same,IC50,[21],3.11 µM
same,IC50,[22],0.25 µM
O=C1CCCc2c1c1c(n2CCCc2ccccc2)-c2ccccc2C1=O,inhibition,[1],27%
COc1ccc(Cn2c3c(c4c2-c2ccccc2C4=O)C(=O)CCC3)cc1,inhibition,[1],41%
CC1CC(=O)c2c3c(n(Cc4ccccc4)c2C1)-c1ccccc1C3=O (racemic),inhibition,[1],11%
Brc1c(Br)c(Br)c2[nH]nnc2c1Br [TETRABROMOBENZOTRIAZOLE],IC50,[23],1.6 µM
O=C1CC(c2ccccc2)Cc2c1c1c(n2Cc2ccccc2)-c2ccccc2C1=O (racemic),inhibition,[1],3%
O=C1CCCc2c1c1c(n2-c2ccccc2)-c2ccccc2C1=O,inhibition,[1],60%
O=C1CCCc2c1c1c(n2Cc2ccccc2)-c2ccccc2C1=O,inhibition,[1],48%
CC(c1ccccc1)n1c2c(c3c1-c1ccccc1C3=O)C(=O)CCC2 (configuration not stated),inhibition,[1],66%
same,IC50,[24],4.66 µM
CC(C)n1c2c(c3c1-c1ccccc1C3=O)C(=O)CCC2,IC50,[3],> 35 µM
same,IC50,[4],> 35 µM
same,IC50,[5],> 35 µM
same,IC50,[6],> 35 µM
same,IC50,[7],> 35 µM
same,IC50,[8],> 35 µM
same,IC50,[9],> 35 µM
same,IC50,[10],> 35 µM
same,IC50,[11],> 35 µM
same,inhibition of growth at 20 µM,[25],25%
same,IC50,[12],> 35 µM
same,IC50,[13],> 35 µM
same,IC50,[14],> 35 µM
same,IC50,[15],> 35 µM
same,IC50,[16],> 35 µM
same,IC50,[17],> 35 µM
same,IC50,[18],> 35 µM
same,IC50,[19],> 35 µM
same,IC50,[20],> 35 µM
same,IC50,[21],> 35 µM
same,IC50,[22],> 35 µM
COc1ccc(CCn2c3c(c4c2-c2ccccc2C4=O)C(=O)CCC3)cc1OC,inhibition,[1],50%
O=C1c2ccccc2-c2c1c1c(O)cc(-c3ccccc3)cc1n2Cc1ccccc1,inhibition,[1],31%
Cc1cc(O)c2c(c1)C(=O)c1cc(O)cc(O)c1C2=O [EMODIN],IC50,[26],0.89 µM
